Assay outcomes: PubChem, Broad Institute
The list is a sample of the results.
PGC1a acetyl up = compounds raising PGC1a acetylation signal, primary screen, PGC1a modulator project, cell-based, U2OS, AlphaScreen, signal-increasing mode | overnight | activation, % at 15.6 µM | 350,000 compounds, 0.21% hits | AID 651723, 2012;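 active = every replicate reaching activation of at least 50%, whatever the mean replicate activation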;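 note: hits raise the AlphaScreen acetylation signal above neutral controls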
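System: Flag-PGC1a/GCN5 U2OS cells | Quantity: 7000 cells/well | Times: Overnight compound treatment, 37 °C | Measured by: AlphaScreen proximity luminescence, anti-acetyl-lysine antibody | Dosing: One concentration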
An asterisk follows results filed as active.

SMILES | PGC1a acetyl up
C[C@H]1CCC/C=C/[C@@H]2C[C@H](O)C[C@H]2[C@H](O)[C@H](S(=O)c2ccc(O)cc2)CC(=O)O1 (stereo not given in full) | -66
CC(C)(C)c1ccc(CCC2OCC(C[N+]3(C)CCOCC3)O2)cc1 (stereo not given) | -73
CCOc1nc(NC(=O)NS(=O)(=O)c2ccccc2F)nc(-c2ccccc2)n1 | -50
N#Cc1cccc(C#N)c1NCC1CCCO1 (stereo not given) | -43
O=C(c1ccccc1Cl)N1CCNCC1 | -67
Cc1ccc(S(=O)(=O)N2CCCC2)cc1C(=O)O | -59
O=C(Cc1ccccn1)N[C@@H]1CC[C@@H](CCn2cc(-c3ccccc3)nn2)O[C@H]1CO | 133*
CCN1CC=C2C(C#N)=C(N)C(C#N)(C#N)[C@H](c3cccc(OC)c3OC)[C@H]2C1 | -41
c1nc(NC2CCCCCC2)c2[nH]cnc2n1 | -41
Cc1ccc(S(=O)(=O)N2C[C@@H]3N[C@H](C2)[C@@H]3c2ccc(-c3cccc(C)c3)cc2)cc1 | 66*
COc1ccc(-c2ccc(C3[C@@H]4CN(Cc5cc(OC)cc(OC)c5)C[C@H]3N4)cc2)cc1 (stereo not given in full) | 121*
O=C(NC(=S)Nc1cccc(Cl)c1N1CCCCC1)c1ccco1 | 104*
C[C@@H]1CN([C@H](C)CO)C(=O)CCCn2cc(nn2)CO[C@@H]1CN(C)C(=O)NC1CCCC1 | -46
Cc1noc(C)c1NC(=O)N(C)C[C@H]1Oc2c(NC(=O)c3nc4ccccc4s3)cccc2C(=O)N([C@H](C)CO)C[C@H]1C | -54
O=C(C1CCCO1)N1CCN(Cc2c(O)ccc3ccccc23)CC1 (stereo not given) | 191*
CCCS(=O)(=O)N1CCCC(C(=O)NCCCOC(C)C)C1 (stereo not given) | -64
Clc1ccccc1CN1CCSCC1 | -47
COc1cc(CN2CC3(CCN(S(=O)(=O)c4cccs4)CC3)c3c(n(C)c4cc(OC)ccc34)[C@H]2CO)cc(OC)c1 | 63*
COc1cccc(S(=O)(=O)N2C[C@@H]3N[C@H](C2)C3c2ccc(-c3ccccc3C)cc2)c1 (stereo not given in full) | 242*
CCOc1c(Br)cc(/C=C2/SC(=O)N(CC(=O)N3CCCC3)C2=O)cc1OC | 96*
CCOC(=O)CCc1c(C)c2ccc(O)cc2oc1=O | 74*
C=CCNC(=O)CC1Nc2c3ccccc3nc(=S)n2C1=O (stereo not given) | -41
O=S(=O)(c1ccccc1)c1ncc(C(F)(F)F)cc1Cl | 55*
C[C@H](CO)N1C[C@H](C)[C@H](CN(C)S(=O)(=O)c2ccc(F)cc2)Oc2ccc(NS(=O)(=O)c3cn(C)cn3)cc2C1=O | -51
CN(C)Cc1c(O)ccc2c1O/C(=C\C=C\c1ccccc1)C2=O | 79*
SMILES | PGC1a acetyl up
COc1ccc(CC2C(=O)NC(C)C(=O)N(C)C3Cc4ccc(cc4)Oc4cc(ccc4O)CC(C(=O)NC(C)C(=O)NC(C)C(=O)N2C)N(C)C3=O)cc1 (stereo not given) | -70
O=C(OCn1ncc(Br)c(Br)c1=O)c1ccc(F)cc1 | -37
Cc1cc(F)cc(-c2cc(C(=O)NCc3ccccc3)[nH]n2)c1 | -41
COc1c(O)cc(O)c2c(=O)cc(-c3ccccc3)oc12 | 64*
Cc1ccc(-c2cnc3c(c2)C(=O)N([C@H](C)CO)C[C@H](C)[C@@H](CN(C)C)O3)cc1 | -50
CC(C)c1ccc(NC(=O)CSc2nc3ccsc3c(=O)n2Cc2ccc(C(=O)O)cc2)cc1 | -59
Cc1ccc(CN(C(=O)Cn2nnc3ccccc32)C(C(=O)NCc2ccco2)c2cccs2)cc1 (stereo not given) | -46
COc1cc(CN2C[C@@H]3N[C@H](C2)C3c2ccc(/C=C/c3ccccc3)cc2)cc(OC)c1 (stereo not given in full) | 89*
CCn1c(COc2ccc(=O)n(-c3ccccc3)n2)nnc1SCc1ccc(C)cc1 | -46
C[C@H]1CN([C@@H](C)CO)C(=O)c2cc(/C=C/c3ccccc3)cnc2O[C@H]1CN(C)C(=O)CN(C)C | -53
CCOC(=O)N1C/C(=C\c2ccccc2)C(=O)/C(=C/c2ccccc2)C1 | 497*
Oc1ccc2ccccc2c1CN1CCCCC1 | 104*
Cc1cccc(CCN(CC(=O)NC(C)(C)C)C(=O)c2csnn2)c1 | -47
CS(=O)(=O)Nc1ccc2c(c1)[C@@H]1C[C@H](CC(=O)N3CCc4ccccc4C3)O[C@@H](CO)[C@@H]1O2 | -41
CCOC(=O)C1=Nc2ccccc2C1=[N+]=[N-] | -45
OC[C@H]1O[C@@H](n2cnc3c(NCc4ccco4)ncnc32)[C@H](O)[C@@H]1O | 72*
CCCn1c(=O)c2ccccc2n2c(SCc3c(C(=O)OCC)oc4ccccc34)nnc12 | -42
C[C@@H]1CN([C@H](C)CO)C(=O)c2cc(NC(=O)Nc3ccc(F)cc3)ccc2O[C@@H](C)CCCCO[C@@H]1CN(C)C(=O)NC1CCCCC1 | -53
CO[C@@H]1CN(C)C(=O)c2cc(NC(C)=O)ccc2OC[C@@H](C)N(Cc2ccccc2C(=O)O)C[C@@H]1C | -43
COC(=O)c1c(C)oc(C)c1S(=O)(=O)Nc1ccccc1 | -50
CN(C)c1ccc(/C=N/N=C2/NC(=O)/C(=C/c3ccc([N+](=O)[O-])cc3)S2)cc1 | 81*
Cc1ccc(/C=N/N2CCN(Cc3ccccc3)CC2)cc1 | -54
Cc1ccc(S(=O)(=O)N[C@@H]2CC[C@@H](CCNC(=O)c3ccccc3F)O[C@H]2CO)cc1 | -49
O=C1C(Cl)=C(Nc2ccc3cn[nH]c3c2)C(=O)c2ccccc21 | -55
CCOc1ccc(S(=O)(=O)/N=C(/Nc2ccc(C(C)=O)cc2)c2ccccc2)cc1 | 66*
SMILES | PGC1a acetyl up
O=C(O)C1C2CC3OC(=O)C1C3C2 (stereo not given) | -62
COC1=CC(=O)C=C(OC)C1=O | 107*
N#Cc1ccc(Cn2c(=O)c(C#N)c3n(c2=O)CCC3)cc1 | -47
CC(/C=N/N1CCN(Cc2ccccc2)CC1)=C\c1ccccc1 | -44
CCN(CC)S(=O)(=O)c1ccc(C(=O)Nc2cc(S(=O)(=O)N3CCOCC3)ccc2O)cc1 | -46
C=CC(=O)N1C/C(=C/c2ccc(F)cc2)C(=O)/C(=C\c2ccc(F)cc2)C1 | -83
COc1ccccc1CN=Cc1[nH]c2ccc(Br)c(Cl)c2c1O | 52*
C[n+]1c2n(c3ccccc31)N=C(c1cc(C(C)(C)C)c(O)c(C(C)(C)C)c1)CS2 | 88*
O=C1C=C(c2c(O)ccc3ccccc23)c2ccccc2C1=O | -54
Cc1cccc(C(=O)Nc2ccc(C(=O)/C=C/c3cccnc3)cc2)c1 | -54
C=CCn1c(SCC(=O)NC(=O)NCc2ccco2)nc2sc(CC)cc2c1=O | 57*
CC(=O)c1cccc(-c2ccnc3c2CC(C(=O)Nc2ccc4c(c2)OCO4)O3)c1 (stereo not given) | 58*
C[C@@H]1CN([C@@H](C)CO)C(=O)CCCn2nncc2CO[C@H]1CN(C)CC1CCCCC1 | -52
C[C@H]1CN([C@@H](C)CO)C(=O)c2cccc(NC(=O)Nc3ccc(C(F)(F)F)cc3)c2O[C@H]1CN(C)C(=O)Nc1cccc2ccccc12 | -47
O=c1[nH]nc(-c2ccc(NCCCO)c([N+](=O)[O-])c2)c2ccccc12 | -59
Cc1ccc(Cl)c(Cn2cnc3c(cnn3C(C)(C)C)c2=O)c1F | -48
O=C(Cc1ccccn1)NCC[C@@H]1CC[C@H](NC(=O)Nc2ccc(C(F)(F)F)cc2)[C@H](CO)O1 | -78
O=C(Nc1nc2ccccc2[nH]1)c1ccc(Cl)c(S(=O)(=O)N2CCCC2)c1 | -52
Cc1ccc(Sc2ncnc3onc(C)c23)c(C)c1 | -42
